ChEMBL document CHEMBL5724801, “EUbOPEN Chemogenomics Library - Multiplex” (2024)
“And” between values parts separate entries of the source, which are not always exact repeats. Equal values may be shown once.

Tested on: Fibroblast
Assay: Multiplex assay against human fibroblast
Assay type: toxicity, cell-based
Summary of the method: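 Live cells carried four stains from seeding: Hoechst33342, BioTracker Green Microtubule Cytoskeleton Dye, MitoTracker Red and Annexin V Alexa Fluor 680. They were imaged on a CQ1 microscope at 37°C and 5% CO2 after compound addition. Using CellPathfinder machine-learning gating, cells were split into Hoechst high-intensity objects or normal cells, normal cells into healthy, pyknosed or fragmented nuclei, and pyknosed cells into mitotic or apoptotic; tubulin, mitochondrial-mass and membrane-permeability phenotypes are per cents of healthy-nucleus cells.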

[1] = 12 h, 1 µM, compound concentration 1 uM
[2] = 12 h, 10 µM, compound concentration 10 uM
[3] = 24 h, 1 µM, compound concentration 1 uM
[4] = 24 h, 10 µM, compound concentration 10 uM
[5] = 48 h, 1 µM, compound concentration 1 uM
[6] = 48 h, 10 µM, compound concentration 10 uM

CC(C)(O)c1cnc(N2C[C@@]3(CCC[C@](C)(Cn4cnc5ccc(C#N)cc54)C3)OC2=O)cn1 [GSK2798745]
Population Apoptotic (%) [1]: 7.14% and 16.22%
Population Fragmented Nuclei (%) [1]: 12.71% and 8%
Population Healthy Nuclei (%) [1]: 63.56% and 75.56%
Population Hoechst High Intensity Objects (%) [1]: 0%
Population Membrane Permeable-Phenotype (%) [1]: 4% and 4.12%
Population Mitochondria Different-Phenotype (%) [1]: 13.33% and 10.59%
Population Mitotic Cells (%) [1]: 92.86% and 83.78%
Population Normal (%) [1]: 100%
Population Pyknosed Nuclei (%) [1]: 23.73% and 16.44%
Population Tubulin-Different-Phenotype (%) [1]: 16% and 20%
Total Cell Count [1]: 118 and 225
Population Apoptotic (%) [2]: 11.76% and 21.62%
Population Fragmented Nuclei (%) [2]: 16.26% and 5.53%
Population Healthy Nuclei (%) [2]: 50.25% and 77.42%
Population Hoechst High Intensity Objects (%) [2]: 0%
Population Membrane Permeable-Phenotype (%) [2]: 14.71% and 12.5%
Population Mitochondria Different-Phenotype (%) [2]: 18.63% and 22.62%
Population Mitotic Cells (%) [2]: 88.24% and 78.38%
Population Normal (%) [2]: 100%
Population Pyknosed Nuclei (%) [2]: 33.5% and 17.05%
Population Tubulin-Different-Phenotype (%) [2]: 52.94% and 55.95%
Total Cell Count [2]: 203 and 217
Population Apoptotic (%) [3]: 9.09% and 21.05%
Population Fragmented Nuclei (%) [3]: 14.29% and 4.76%
Population Healthy Nuclei (%) [3]: 65.22% and 87.01%
Population Hoechst High Intensity Objects (%) [3]: 0%
Population Membrane Permeable-Phenotype (%) [3]: 1.9% and 5.97%
Population Mitochondria Different-Phenotype (%) [3]: 4.76% and 5.97%
Population Mitotic Cells (%) [3]: 90.91% and 78.95%
Population Normal (%) [3]: 100%
Population Pyknosed Nuclei (%) [3]: 20.5% and 8.23%
Population Tubulin-Different-Phenotype (%) [3]: 16.19% and 21.89%
Total Cell Count [3]: 161 and 231
Population Apoptotic (%) [4]: 11.11% and 25.81%
Population Fragmented Nuclei (%) [4]: 15.38% and 6.88%
Population Healthy Nuclei (%) [4]: 68.33% and 78.9%
Population Hoechst High Intensity Objects (%) [4]: 0%
Population Membrane Permeable-Phenotype (%) [4]: 9.93% and 5.81%
Population Mitochondria Different-Phenotype (%) [4]: 12.58% and 22.09%
Population Mitotic Cells (%) [4]: 88.89% and 74.19%
Population Normal (%) [4]: 100%
Population Pyknosed Nuclei (%) [4]: 16.29% and 14.22%
Population Tubulin-Different-Phenotype (%) [4]: 52.32% and 62.21%
Total Cell Count [4]: 221 and 218
Population Fragmented Nuclei (%) [5]: 10.86% and 4.58%
Population Healthy Nuclei (%) [5]: 82.29% and 90.83%
Population Hoechst High Intensity Objects (%) [5]: 0%
Population Membrane Permeable-Phenotype (%) [5]: 0% and 4.13%
Population Mitotic Cells (%) [5]: 91.67% and 63.64%
Population Normal (%) [5]: 100%
Population Pyknosed Nuclei (%) [5]: 6.86% and 4.58%
Population Tubulin-Different-Phenotype (%) [5]: 12.5% and 17.89%
Total Cell Count [5]: 175 and 240
Population Apoptotic (%) [6]: 14.29% and 42.11%
Population Fragmented Nuclei (%) [6]: 11.06% and 7.96%
Population Healthy Nuclei (%) [6]: 78.85% and 83.63%
Population Hoechst High Intensity Objects (%) [6]: 0%
Population Membrane Permeable-Phenotype (%) [6]: 4.27% and 11.64%
Population Mitochondria Different-Phenotype (%) [6]: 21.95% and 10.05%
Population Mitotic Cells (%) [6]: 85.71% and 57.89%
Population Normal (%) [6]: 100%
Population Pyknosed Nuclei (%) [6]: 10.1% and 8.41%
Population Tubulin-Different-Phenotype (%) [6]: 44.51% and 59.79%
Total Cell Count [6]: 208 and 226

COCCNc1cc(NC(=O)N2CCCc3cc(CN4CCN(C)CC4=O)c(C=O)nc32)ncc1C#N [FGF401]
Population Apoptotic (%) [1]: 10.64% and 13.95%
Population Fragmented Nuclei (%) [1]: 11.5% and 4.82%
Population Healthy Nuclei (%) [1]: 65% and 77.91%
Population Hoechst High Intensity Objects (%) [1]: 0%
Population Membrane Permeable-Phenotype (%) [1]: 3.85% and 1.03%
Population Mitochondria Different-Phenotype (%) [1]: 6.15% and 8.25%
Population Mitotic Cells (%) [1]: 89.36% and 86.05%
Population Normal (%) [1]: 100%
Population Pyknosed Nuclei (%) [1]: 23.5% and 17.27%
Population Tubulin-Different-Phenotype (%) [1]: 13.08% and 10.31%
Total Cell Count [1]: 200 and 249
Population Apoptotic (%) [2]: 14.63% and 19.35%
Population Fragmented Nuclei (%) [2]: 15.03% and 6.59%
Population Healthy Nuclei (%) [2]: 58.17% and 76.37%
Population Hoechst High Intensity Objects (%) [2]: 0%
Population Membrane Permeable-Phenotype (%) [2]: 3.37% and 5.76%
Population Mitochondria Different-Phenotype (%) [2]: 11.24% and 10.07%
Population Mitotic Cells (%) [2]: 85.37% and 80.65%
Population Normal (%) [2]: 100%
Population Pyknosed Nuclei (%) [2]: 26.8% and 17.03%
Population Tubulin-Different-Phenotype (%) [2]: 22.47% and 25.9%
Total Cell Count [2]: 153 and 182
Population Apoptotic (%) [3]: 11.11% and 15.38%
Population Fragmented Nuclei (%) [3]: 11.01% and 5.33%
Population Healthy Nuclei (%) [3]: 68.35% and 89.34%
Population Hoechst High Intensity Objects (%) [3]: 0%
Population Membrane Permeable-Phenotype (%) [3]: 7.38% and 0.46%
Population Mitochondria Different-Phenotype (%) [3]: 4.7% and 6.42%
Population Mitotic Cells (%) [3]: 88.89% and 84.62%
Population Normal (%) [3]: 100%
Population Tubulin-Different-Phenotype (%) [3]: 9.4% and 12.84%
Total Cell Count [3]: 218 and 244
Population Apoptotic (%) [4]: 8.57% and 3.23%
Population Fragmented Nuclei (%) [4]: 12.26% and 4.02%
Population Healthy Nuclei (%) [4]: 65.16% and 80.4%
Population Hoechst High Intensity Objects (%) [4]: 0%
Population Membrane Permeable-Phenotype (%) [4]: 8.91% and 3.75%
Population Mitochondria Different-Phenotype (%) [4]: 6.93% and 8.75%
Population Mitotic Cells (%) [4]: 91.43% and 96.77%
Population Normal (%) [4]: 100%
Population Pyknosed Nuclei (%) [4]: 22.58% and 15.58%
Population Tubulin-Different-Phenotype (%) [4]: 17.82% and 16.88%
Total Cell Count [4]: 155 and 199
Population Fragmented Nuclei (%) [5]: 9.45% and 6.06%
Population Healthy Nuclei (%) [5]: 81.89% and 88.26%
Population Hoechst High Intensity Objects (%) [5]: 0%
Population Membrane Permeable-Phenotype (%) [5]: 0.48% and 1.29%
Population Mitochondria Different-Phenotype (%) [5]: 12.02% and 2.58%
Population Mitotic Cells (%) [5]: 63.64% and 93.33%
Population Normal (%) [5]: 100%
Population Pyknosed Nuclei (%) [5]: 8.66% and 5.68%
Population Tubulin-Different-Phenotype (%) [5]: 2.88% and 11.59%
Total Cell Count [5]: 254 and 264
Population Apoptotic (%) [6]: 27.27% and 18.18%
Population Fragmented Nuclei (%) [6]: 9.49% and 6.84%
Population Healthy Nuclei (%) [6]: 83.54% and 87.37%
Population Hoechst High Intensity Objects (%) [6]: 0%
Population Membrane Permeable-Phenotype (%) [6]: 1.52% and 1.81%
Population Mitotic Cells (%) [6]: 72.73% and 81.82%
Population Normal (%) [6]: 100%
Population Pyknosed Nuclei (%) [6]: 6.96% and 5.79%
Population Tubulin-Different-Phenotype (%) [6]: 9.85% and 22.29%
Total Cell Count [6]: 158 and 190
